# Laboratory results from ChEMBL document CHEMBL5576140, “Computational Design of Pore-Forming Peptides with Potent Antimicrobial and Anticancer Activities” (J Med Chem, 2024).
# Active and inactive are the calls of the source. The calls are words filed in the database; no cut-off is given here.
# Tests used:
# [1] = Toxicity in neutropenic CD-1 mouse deep thigh infection model infected with Acinetobacter baumannii ATCC 19606 assessed as body weight change at 0.16 mg/kg, ip measured after 4 days; assay type: organism-based; conditions: in vivo, 96 h, time 4 day
# How it was run: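 Neutropenic mice infected intramuscularly in the right thigh with 10⁶ cells per mL of A. baumannii ATCC 19606. […] Body weight monitored for toxicity. Euthanasia 4 days post-infection (day 8). n = 6 per group, from three inocula.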
# Monocyte = experiment: Cytotoxicity against human monocytes assessed as deleterious effect upto 50 uM by flow cytometry; assay type: toxicity, cell-based
# How it was run: (§1)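 Whole blood from a healthy donor treated with peptides up to 50 μM; effect on B and T lymphocytes, granulocytes and monocytes assessed.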
# RPMI-8226 = experiment: Anti-cancer activity against human RPMI-8226 cells incubated for 72 hrs by Cell Titer Glo assay; assay type: functional, cell-based; conditions: RPMI-8226, 72 h
# HCT-116 = experiment: pH-dependent anticancer activity against human HCT-116 cells in PBS medium at 10 uM incubated for 1 hr; assay type: functional, cell-based
# How it was run: (§2)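 Cells cultured in RPMI, DMEM or PBS, each adjusted to pH 8, 7 or 6, plus one unadjusted (~7.6). Peptide at 10 μM for only 1 h, to limit pH drift from CO₂-bicarbonate buffering. Cell viability read. Controls were melittin, ampicillin and PBS. Two independent repetitions; effects analysed by ANOVA.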
# PC-3 = experiment: Anti-cancer activity against human PC-3 cells incubated for 72 hrs by Cell Titer Glo assay; assay type: functional, cell-based; conditions: PC-3, 72 h
# [2] = Stability in human serum assessed as half life at 10 mg/ml by UPLC-MS analysis; assay type: ADME, cell-free
# How it was run: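 Peptides dissolved in PBS and incubated in 25% human serum. Intact peptide remaining followed over time to at least 6 h; half-life taken as time to 50% stability.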
# MDA-MB-435 = experiment: Anti-cancer activity against human MDA-MB-435 cells incubated for 72 hrs by Cell Titer Glo assay; assay type: functional, cell-based; conditions: MDA-MB-435, 72 h
# MCF7 [3] = experiment: pH-dependent anticancer activity against human MCF7 cells in RPMI medium at 10 uM incubated for 1 hr; assay type: functional, cell-based; how it was run: as §2
# OVCAR-3 = experiment: Anti-cancer activity against human OVCAR-3 cells incubated for 72 hrs by Cell Titer Glo assay; assay type: functional, cell-based; conditions: OVCAR-3, 72 h
# MOLM-13 = experiment: Anti-cancer activity against human MOLM-13 cells incubated for 24 hrs by WST assay; assay type: functional, cell-based; conditions: MOLM-13, 24 h
# DU-145 = experiment: Anti-cancer activity against human DU-145 cells incubated for 72 hrs by Cell Titer Glo assay; assay type: functional, cell-based; conditions: DU-145, 72 h
# MCF7 [4] = experiment: Induction of apoptosis in human MCF7 cells in DMEM medium at pH 6 assessed as increase in cleaved PARP level at 5 uM; assay type: functional, cell-based
# How it was run: (§3)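 MCF-7 cells treated with peptides at pH 6; apoptosis detected by immunoblotting for cleaved PARP and cleaved caspase-3.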
# T-cell line = experiment: Cytotoxicity against human T-lymphocytes assessed as deleterious effect upto 50 uM by flow cytometry; assay type: toxicity, cell-based; how it was run: as §1
# Staphylococcus aureus = experiment: Antimicrobial activity against Staphylococcus aureus NE163 harboring single transposon insertion mutation in aureolysin at 30 uM incubated for 18 hrs relative to control; assay type: functional
# How it was run: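 CA-MRSA USA300 LAC derivative JE2 and single transposon insertion mutants derived from JE2, each lacking an extracellular protease gene, were exposed to peptides up to 30 μM. The read-out was percent growth inhibition. Peptides were dissolved in PBS, and tests were run in triplicate.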
# Klebsiella pneumoniae = experiment: Induction of outer membrane permeabilization in Klebsiella pneumoniae ATCC 13883 measured for 20 mins by NPN uptake assay; assay type: functional, organism-based
# How it was run: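 Outer-membrane permeabilization of Gram-negative bacteria read as rise in fluorescence of the lipophilic dye NPN, which enters only when outer-membrane integrity is compromised. Peptides applied at their MIC against the respective strain; polymyxin B and levofloxacin as reference antibiotics. Triplicates.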
# Acinetobacter baumannii [5] = experiment: Depolarization of cytoplasmic membrane in Acinetobacter baumannii ATCC 19606 at MIC measured for 45 mins by DiSC3-(5) dye based assay; assay type: functional, organism-based
# How it was run: (§4)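 Bacteria loaded with membrane-potential dye DiSC3-(5), then treated with peptide at its MIC for the respective strain; depolarization read as rise in dye fluorescence; polymyxin B and levofloxacin as reference antibiotics.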
# MCF7 [6] = experiment: Induction of apoptosis in human MCF7 cells in DMEM medium at pH 6 assessed as increase in cleaved capase-3 level at 5 uM; assay type: functional, cell-based; how it was run: as §3
# Acinetobacter baumannii [7] = experiment: Induction of outer membrane permeabilization in Acinetobacter baumannii ATCC 19606 measured for 20 mins by NPN uptake assay; assay type: functional, organism-based
# HL-60 = experiment: pH-dependent anticancer activity against human HL-60 cells in RPMI medium at 10 uM incubated for 1 hr; assay type: functional, cell-based; how it was run: as §2
# NCI-H460 = experiment: Anti-cancer activity against human NCI-H460 cells incubated for 72 hrs by Cell Titer Glo assay; assay type: functional, cell-based; conditions: NCI-H460, 72 h
# U-251 = experiment: Anti-cancer activity against human U-251MG cells incubated for 72 hrs by Cell Titer Glo assay; assay type: functional, cell-based; conditions: U-251, 72 h
# Pseudomonas aeruginosa = experiment: Depolarization of cytoplasmic membrane in Pseudomonas aeruginosa PAO1 at MIC measured for 45 mins by DiSC3-(5) dye based assay; assay type: functional, organism-based; how it was run: as §4
# A498 = experiment: Anti-cancer activity against human A498 cells incubated for 72 hrs by Cell Titer Glo assay; assay type: functional, cell-based; conditions: A498, 72 h
# MOLT-4 = experiment: Anti-cancer activity against human MOLT-4 cells incubated for 72 hrs by Cell Titer Glo assay; assay type: functional, cell-based; conditions: MOLT-4, 72 h
# Mus musculus = experiment: Induction of wound healing activity in immunosuppressed Balb/c mouse excisional dorsal wound infection model infected with Acinetobacter baumannii NCTC 13301 assessed as reduction in necrosis of epidermal tissue at wound edges at about 10 mg/kg treated for 7 days once daily; assay type: functional, organism-based; conditions: time 7.0 day
# A549 = experiment: Anti-cancer activity against human A549 cells incubated for 72 hrs by Cell Titer Glo assay; assay type: functional, cell-based; conditions: A549, 72 h
# [8] = Toxicity against reconstructed human skin model assessed as irritation at 50 uM incubated for 1 hr followed by compound washout measured after 42 hrs by MTT assay; assay type: tissue-based, Skin of body
# How it was run: (§5)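 Reconstructed human epidermis with stratum corneum, per OECD TG 439 skin irritation guideline. Tissues exposed 1 h to peptide at 50 μM, then 42 h post-treatment incubation. Viability read by MTT. Controls were SDS and melittin.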
# SK-OV-3 = experiment: Anti-cancer activity against human SK-OV-3 cells incubated for 72 hrs by Cell Titer Glo assay; assay type: functional, cell-based; conditions: SK-OV-3, 72 h
# [9] = Toxicity against reconstructed human skin model assessed as tissue viability at 50 uM incubated for 1 hr followed by compound washout measured after 42 hrs by MTT assay; assay type: tissue-based, Skin of body; conditions: read-out: Activity; how it was run: as §5
# SUD4 = experiment: Anti-cancer activity against human SU-DHL-4 cells incubated for 24 hrs by WST assay; assay type: functional, cell-based; conditions: SU-DHL-4, 24 h
# [10] = Hemolytic activity against human RBC incubated for 1 hr by microplate reader analysis; assay type: toxicity, cell-based, Erythrocyte; conditions: red blood cells (erythrocytes)
# How it was run: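 Human red blood cells exposed to peptides up to 50 μM; hemolysis measured, IC50 derived where reached.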
# SW-620 = experiment: Anti-cancer activity against human SW620 cells incubated for 72 hrs by Cell Titer Glo assay; assay type: functional, cell-based; conditions: SW-620, 72 h
# K562 = experiment: pH-dependent anticancer activity against human K562 cells in PBS medium at 10 uM incubated for 1 hr; assay type: functional, cell-based; how it was run: as §2
substance,measurement,setting,value
H-KKKKLKKILKKLFQFINQLDNQLQDIKQNK-NH2,Activity,[1],Non-Toxic
same,Activity,Monocyte,Non-Toxic
same,IC50,RPMI-8226,1 µM
same,Activity,HCT-116,Active
same,IC50,PC-3,1 µM
same,half-life at 10 mg/ml,[2],> 6 h
same,IC50,MDA-MB-435,1 µM
same,Activity,MCF7 [3],Active
same,IC50,OVCAR-3,1 µM
same,IC50,MOLM-13,≤ 10 µM
same,IC50,DU-145,1 µM
same,Activity,MCF7 [4],Active
same,Activity,T-cell line,Non-Toxic
same,inhibition at 30 µM,Staphylococcus aureus,< 45%
same,Activity,Klebsiella pneumoniae,Active
same,Activity,Acinetobacter baumannii [5],Active
same,Activity,MCF7 [6],Active
same,Activity,Acinetobacter baumannii [7],inactive
same,Activity,HL-60,Active
same,IC50,NCI-H460,1 µM
same,IC50,U-251,1 µM
same,Activity,Pseudomonas aeruginosa,Active
same,IC50,A498,1 µM
same,IC50,MOLT-4,1 µM
same,Activity,Mus musculus,Active
same,IC50,A549,1 µM
same,Activity,[8],Non-Toxic
same,IC50,SK-OV-3,1 µM
same,"viability at 1 h, 50 µM",[9],100%
same,IC50,SUD4,≤ 10 µM
same,IC50 at 1 h,[10],> 50 µM
same,IC50,SW-620,1 µM
same,Activity,K562,Active
